This note sets out measurements from ChEMBL document CHEMBL1122372, “Synthesis of aminomethyl-substituted cyclic imide derivatives for evaluation as anticonvulsants” (J Med Chem, 1983).

The structures appear in SMILES notation. Active and inactive are the calls of the source. The rule behind the calls is not given here.

One may read the ED50 as the dose that gives a 50% effect, or the effect in half of the subjects. A high value points to a need for a large dose. As a reminder, the TD50 is the dose at which the toxic effect under study appears in half of the subjects. Low values mean harm at a small dose, high ones harm only at a large dose.

For data set [1], the system named is Mus musculus. The data set can be described thus: Anti-pentylenetetrazole activity at 0.5 hr in mice […]; += Compound is active at 300 mg/kg. The data set is classed as functional, organism-based. An outline of the steps: (§1)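 Phase I screen in mice run by the NINCDS Antiepileptic Drug Development Program. Four mice per dose, scored 0.5 and 4 h after dosing, for protection against seizures induced by 85 mg/kg subcutaneous pentylenetetrazole. Dose levels were 30, 100, 300 and 600 mg/kg. Activity is the lowest dose at which at least one of four animals is protected, confirmed in a second trial.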

In data set [2] the test system is Mus musculus. The data set can be described thus: Tested for anti maximal electroshock activity at 4 h; - denotes inactive up to 600 mg/kg. It counts as functional, organism-based. Further details: dose 600 mg/kg. An outline of the steps: (§2)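 Phase I screen in mice run by the NINCDS Antiepileptic Drug Development Program. Four mice per dose, scored 0.5 and 4 h after dosing, for prevention of tonic hindlimb extension following maximal electroshock. Doses were 30, 100, 300 or 600 mg/kg. Activity is the lowest dose protecting at least one of four animals, provided a second trial confirms it.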
(Protection in the maximal electroshock model is a classic sign of anticonvulsant action.)

The test system of data set [3] is Mus musculus. The data set can be described thus: Tested for rotarod neurotoxicity, number of deaths from respiratory depression among four animals given a dose 600 mg/kg was reported; inactive. It counts as functional. (Falling from the rotarod earlier than controls is read as motor impairment.)
The subject of data set [4] is Mus musculus. The data set can be described thus: Tested for anti-pentylenetetrazole activity in mice at 4 h; - denotes inactive up to 600 mg/kg. The data set is classed as functional, organism-based. Further details: dose 600 mg/kg. An outline of the steps:
as §1

The subject of data set [5] is Mus musculus. The data set can be described thus: Tested for anti maximal electroshock activity at 0.5 hr […]; += Compound is active at 300 mg/kg. The data set is classed as functional, organism-based. In a few lines:
as §2

Data set [6] relates to Mus musculus. The data set can be described thus: Anti-pentylenetetrazole activity at 0.5 hr in mice […]; +=Compound is active at 300 mg/kg. It counts as functional, organism-based. An outline of the steps:
as §1

In data set [7] the test system is Mus musculus. The data set can be described thus: Tested for rotarod neurotoxicity, number of deaths from respiratory depression among four animals given a dose 600 mg/kg was reported.
Data set [8] deals with Mus musculus. The data set can be described thus: Tested for anti maximal electroshock activity at 0.5 hr at dose 100 mg/kg; ++=Compound is active at 100 mg/kg. It counts as functional, organism-based. An outline of the steps:
as §2

Data set [9] is filed under the species Mus musculus. The data set can be described thus: (§3) Effective dose against maximal electroshock seizures in mice, at 0.5 hr. The data set is classed as functional. In a few lines:
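Phase II quantification in mice under the NINCDS Antiepileptic Drug Development Program. Protection against maximal electroshock, scored as prevention of tonic hindlimb extension, was measured at the time of peak effect, 0.5 h after dosing. Median effective dose was derived by probit analysis with 95% confidence intervals.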

For data set [10], the system named is Mus musculus. The data set can be described thus: Anti-pentylenetetrazole activity at 0.5 h; - denotes inactive up to 600 mg/kg. It counts as functional, organism-based. Further details: dose 600 mg/kg. An outline of the steps:
as §1

The test system of data set [11] is Mus musculus. The data set can be described thus: Tested for rotarod neurotoxicity, number of deaths from respiratory depression among four animals given a dose 600 mg/kg was reported. Conditions: in vivo.
The species entered for data set [12] is Mus musculus. The data set can be described thus: Effective dose against maximal electroshock seizures in mice, at 0.5 h. The data set is classed as functional. An outline of the steps:
(§4)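 Phase II quantification in mice by the NINCDS Anticonvulsant Drug Development Program. Median effective dose against maximal electroshock-induced seizures, measured at the time of peak effect, 0.5 h. The 95% confidence intervals come from probit analysis.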

Data set [13] in a line: Tested for neurotoxicity in rotarod test. The data set is classed as toxicity, organism-based. The following applies: mouse, in vivo. An outline of the steps:
(§5)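 Phase I rotarod neurotoxicity in mice, run by the NINCDS Antiepileptic Drug Development Program. Doses were 30, 100, 300 or 600 mg/kg. Deaths from respiratory depression were counted among four animals given 600 mg/kg.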

The test system of data set [14] is Mus musculus. The data set can be described thus: Tested for anti maximal electroshock activity at 4 h; += Compound is active at 300 mg/kg. Set-up: dose 300 mg/kg. The data set is classed as functional, organism-based. An outline of the steps:
as §2

A short description of data set [15]: Tested for rotarod neurotoxicity at dose 300 mg/kg. Further details: dose 300 mg/kg. It counts as organism-based. Conditions: mouse, in vivo. An outline of the steps:
as §5

Data set [16] is filed under the species Mus musculus. Described as §3. The data set is classed as functional. In a few lines: as §4
The source holds these as a separate data set.

Data set [17] concerns Mus musculus. The data set can be described thus: Tested for rotarod neurotoxicity, number of deaths from respiratory depression among four animals given a dose 600 mg/kg was reported. It counts as organism-based. Further details: dose 600 mg/kg. The following applies: in vivo.
Data set [18] in a line: Tested for Neurotoxicity in rotarod test. It counts as toxicity, organism-based. The following applies: mouse, in vivo. In a few lines:
as §5

In data set [19] the test system is Mus musculus. The data set can be described thus: Anti-pentylenetetrazole activity; - denotes inactive up to 600 mg/kg. It counts as functional, organism-based. Set-up: dose 600 mg/kg. In a few lines: as §1

On to `CC(=O)NCC1CC(=O)N(Cc2ccccc2)C1=O` (stereo not given), for which the PTZ result was “active at 300 mg/kg” in the data set with Mus musculus [1] and “Not toxic” with Mus musculus [4]. For the same molecule, the MES result was “Not toxic” in the data set with Mus musculus [2] and “active at 300 mg/kg” with Mus musculus [5]. In the data set on Mus musculus [3], this molecule registered an NT of 0.

On to `CC(=O)NCC1(C)CC(=O)N(Cc2ccccc2)C1=O` (stereo not given), for which the MES result was “Not toxic” in the data set on Mus musculus [2] and “active at 100 mg/kg” in the data set on Mus musculus [8]. The PTZ result with Mus musculus [6] is “active at 300 mg/kg”; with Mus musculus [4] it was “Not toxic”. This molecule also came in with an NT in the data set with Mus musculus [7] of 0.

`CN1C(=O)CC(c2ccccc2)C1=O` (stereo not given) [PHENSUXIMIDE] registered a median effective dose (ED50) in the data set listed under Mus musculus [9] of 112 mg/kg.

With `Cl.NCC1CC(=O)N(Cc2ccccc2)C1=O` (stereo not given), in the data set on Mus musculus [2], the MES entry is “Not toxic”. Also, the PTZ entry in the data set on Mus musculus [10] and in the data set on Mus musculus [4] was “Not toxic” throughout. Moreover, the NT with Mus musculus [11] stood at 4. For the same molecule, the ED50 in the data set listed under Mus musculus [12] stood at 108 mg/kg. The TD50 in data set [13] amounted to 268 mg/kg.

In turn, `CN1C(=O)CC(C)(c2ccccc2)C1=O` (stereo not given) [METHSUXIMIDE] displayed an ED50 in the data set listed under Mus musculus [9] of 76.3 mg/kg.

Turning to `CC1(CN)CC(=O)N(Cc2ccccc2)C1=O` (stereo not given), the PTZ entry in the data set on Mus musculus [10] and with Mus musculus [4] was “Not toxic” in each case. Besides, the NT in the data set with Mus musculus [11] came to 2. In the data set listed under Mus musculus [12], the 50% effect level (ED50) was put at a dose of 66.4 mg/kg. In the data set with Mus musculus [14], the MES entry is “active at 300 mg/kg”. The molecule further yielded a TD50 in data set [15] of 228 mg/kg.

Regarding `O=C1CC(CNCc2ccccc2)C(=O)N1Cc1ccccc1` (stereo not given), the ED50 in the data set listed under Mus musculus [16] stood at 136 mg/kg. For the same molecule, in the data set with Mus musculus [2], the MES entry was “Not toxic”. Also, the NT in the data set with Mus musculus [17] is 4. The TD50 in [18] was 267 mg/kg. Moreover, the PTZ result with Mus musculus [4] and in the data set on Mus musculus [19] was “Not toxic” in each case.
